Screening results as filed in PubChem BioAssay.
ERAP1 HTS inh = ERAP1 (human) enzyme inhibition. recombinant ERAP1, Leu-AMC fluorescence, 60 min. inhibition, % at 10.7 µM. 0.15% of 340,000 active. AID 652197;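 active = mean replicate inhibition of at least 30%, or all replicates individually reaching that 30% level; inactive = mean below 30% and not every replicate reaching it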;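 also: 0% = neutral control wells and 100% = L-leucinethiol positive control wells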
Target sequence (Q9NZ08 whole entry, looked up): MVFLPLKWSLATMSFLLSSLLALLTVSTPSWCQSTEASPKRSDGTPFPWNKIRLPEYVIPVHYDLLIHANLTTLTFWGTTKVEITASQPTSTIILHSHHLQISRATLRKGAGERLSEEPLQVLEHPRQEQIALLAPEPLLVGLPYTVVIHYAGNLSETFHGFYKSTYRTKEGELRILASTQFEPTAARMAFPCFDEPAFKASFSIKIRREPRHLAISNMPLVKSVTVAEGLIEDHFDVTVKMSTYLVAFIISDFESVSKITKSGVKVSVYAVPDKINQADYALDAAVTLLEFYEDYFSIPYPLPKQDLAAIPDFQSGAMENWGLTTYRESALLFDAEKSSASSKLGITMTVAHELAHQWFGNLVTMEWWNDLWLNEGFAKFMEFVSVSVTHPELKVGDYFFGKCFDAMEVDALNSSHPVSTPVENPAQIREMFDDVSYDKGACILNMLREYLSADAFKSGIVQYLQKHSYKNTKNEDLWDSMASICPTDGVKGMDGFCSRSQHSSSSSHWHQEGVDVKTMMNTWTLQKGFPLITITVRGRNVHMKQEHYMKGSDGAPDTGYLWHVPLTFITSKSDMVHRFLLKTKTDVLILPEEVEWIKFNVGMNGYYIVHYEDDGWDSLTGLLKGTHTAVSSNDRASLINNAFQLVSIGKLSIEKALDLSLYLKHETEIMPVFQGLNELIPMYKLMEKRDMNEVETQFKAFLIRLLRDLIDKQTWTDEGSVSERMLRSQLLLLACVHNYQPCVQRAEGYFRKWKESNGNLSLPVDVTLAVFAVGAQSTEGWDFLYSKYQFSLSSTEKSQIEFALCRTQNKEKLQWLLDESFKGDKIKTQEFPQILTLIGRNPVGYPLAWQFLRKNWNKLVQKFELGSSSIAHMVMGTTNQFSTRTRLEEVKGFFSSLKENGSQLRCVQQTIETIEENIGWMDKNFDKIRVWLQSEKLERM
S100A4 MyoIIA = S100A4-myosin IIA interaction inhibition | inhibition, % at 10.7 µM | P26447 | 0.14% of 360,000 active | S100A4/TAMRA-MyoIIA peptide fluorescence polarization | AID 652163;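 active = mean inhibition of at least 70% across replicates, with every replicate also reaching that level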
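Test system: S100A4 monomer protein; Medium: HEPES pH 7.2 with CaCl2, KCl, NaCl, DTT, Triton; Probe or stimulus: TAMRA-labelled myosin IIA heavy-chain peptide probe, 5 nM; Doses: one dose per compound; Times: polarization read 5 min after assay mix addition, stable 5–60 min; Benchmarks: neutral control DMSO, positive control TFP.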
CFTR F508del cor = correctors of CFTR F508del function in bronchial epithelial cells; activity (quench increase), % at 7.58 µM; AID 720511; CFBE cells, YFP halide quenching; stimulated with forskolin plus potentiator P3; % fluorescence drop versus neutral controls; 0.36% of 350,000 active;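 active = mean added fluorescence quench of at least 8% versus neutral control, with both replicates also reaching 8%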;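 also: cells transiently co-express mutant CFTR-F508del with the halide-sensitive YFP; corrector assay measuring rescue of mutant channel to the surface after 24 h compound exposure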
rRNA inh HTS = inhibits bacterial ribosomal RNA function over humanized ribosomes | GFP signal change (wild-type ribosome), % (test concentration not listed) | 1.6% of 350,000 active | E. coli WT GFP vs humanized-ribosome RFP mutants, fluorescence, 24 h; stronger effect = lower value; DMSO median 0, no signal -100;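 active = significant combined selectivity score with lowered wild-type GFP, culture density cut under 30%, mutant RFP and density less affected; inactive = any of these conditions unmet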
SIRT5 inh = blocks human SIRT5 desuccinylation of peptide; Q9NXA8; Purified SirT5, succinyl-peptide AMC, trypsin-coupled fluorescence; inhibition, % at 15 µM; 1.1% of 330,000 active; AID 652115; in the data active = inhibition above about 15%
Starred values were filed as active, the others as inactive. An excerpt weighted towards active compounds, which were near 3.1% of everything screened.

Screening Cc1noc(C)c1NC(=O)Nc1ccc2c(c1)CC(=O)N([C@H](C)CO)C[C@@H](C)[C@H](CN(C)C(=O)Nc1ccc3c(c1)OCO3)O2 returned ERAP1 HTS inh -2.1, S100A4 MyoIIA -48.3, CFTR F508del cor -0.5, rRNA inh HTS 3.1 and SIRT5 inh 0.0.
For COCC(=O)N(C)C[C@H]1Oc2cc(-c3ccc(F)cc3)ccc2S(=O)(=O)N([C@H](C)CO)C[C@@H]1C the results were ERAP1 HTS inh -0.6, S100A4 MyoIIA 8.5, CFTR F508del cor 0.7, rRNA inh HTS -1.1 and SIRT5 inh -2.6.
`COc1ccccc1NC(=O)COC(=O)c1ccc([N+](=O)[O-])s1` gave ERAP1 HTS inh 2.8, S100A4 MyoIIA -3.4, CFTR F508del cor -1.0, rRNA inh HTS -0.9 and SIRT5 inh 23.1*.
For CC(=O)c1ccc(OC(=O)Cc2cccc3ccccc23)cc1 the results were ERAP1 HTS inh 1.1, S100A4 MyoIIA 17.2, CFTR F508del cor -3.0, rRNA inh HTS -13.1 and SIRT5 inh 25.6*.
`Cc1noc(C)c1S(=O)(=O)Nc1ccc2c(c1)CC(=O)N([C@@H](C)CO)C[C@@H](C)[C@@H](CN(C)Cc1ccc(C(=O)O)cc1)O2` gave ERAP1 HTS inh -0.3, S100A4 MyoIIA -7.9, CFTR F508del cor -0.8, rRNA inh HTS -0.4 and SIRT5 inh 1.4.
`COc1ccc(NC(=O)CNC(=O)Cc2cccc3ccccc23)cc1` gave ERAP1 HTS inh 1.0, S100A4 MyoIIA -39.3, CFTR F508del cor -0.7, rRNA inh HTS 1.0 and SIRT5 inh -1.9.
For C[C@H](CO)N1C[C@H](C)[C@@H](CN(C)Cc2ccncc2)Oc2cc(C#CC3CC3)ccc2S1(=O)=O the results were ERAP1 HTS inh -2.5, S100A4 MyoIIA 5.6, CFTR F508del cor 1.3, rRNA inh HTS -5.3 and SIRT5 inh -0.8.
CN1CCN(C(=O)C[C@@H]2CC[C@@H](NC(=O)Nc3ccccc3F)[C@@H](CO)O2)CC1 was read as ERAP1 HTS inh 3.0, S100A4 MyoIIA -13.2, CFTR F508del cor -2.2, rRNA inh HTS 2.9 and SIRT5 inh -2.5.
COc1ccc(NC(=O)Nc2ccc3c(c2)CC(=O)N([C@@H](C)CO)C[C@H](C)[C@@H](CN(C)C(=O)Nc2cccc4ccccc24)O3)cc1 was read as CFTR F508del cor -1.7 and rRNA inh HTS -0.6.
For COc1ccc(NC(=O)N(C)C[C@@H]2Oc3c(NS(C)(=O)=O)cccc3C(=O)N([C@H](C)CO)C[C@@H]2C)cc1 the results were ERAP1 HTS inh -1.6, S100A4 MyoIIA -3.4, CFTR F508del cor -1.0, rRNA inh HTS 6.2 and SIRT5 inh -5.9.
For CO[C@H]1CN(C)C(=O)c2ccc(NC(C)=O)cc2OC[C@H](C)N(C(=O)c2ccc(F)cc2)C[C@@H]1C the results were ERAP1 HTS inh 1.3, S100A4 MyoIIA -2.6, CFTR F508del cor -0.7, rRNA inh HTS 1.2 and SIRT5 inh -0.1.
O=C(C[C@H]1CC[C@@H]2[C@H](COC[C@@H](O)CN2Cc2ccc(C(F)(F)F)cc2)O1)NCCc1ccccc1 was read as ERAP1 HTS inh 1.5, S100A4 MyoIIA 3.8, CFTR F508del cor 1.7, rRNA inh HTS -1.9 and SIRT5 inh 4.7.
`COCC#Cc1cnc2c(c1)C(=O)N([C@@H](C)CO)C[C@@H](C)[C@H](CN(C)C(=O)CN1CCOCC1)O2` gave ERAP1 HTS inh 0.4, S100A4 MyoIIA 19.6, CFTR F508del cor -3.2, rRNA inh HTS 3.3 and SIRT5 inh 1.4.
`O=S(=O)(N[C@H]1CC[C@H](CCn2cc(-c3cccc(F)c3)nn2)O[C@H]1CO)c1ccc(F)cc1` gave ERAP1 HTS inh -1.7, S100A4 MyoIIA -9.3, CFTR F508del cor 3.8, rRNA inh HTS -9.5 and SIRT5 inh 24.8*.
Screening O=C(COc1ccc(F)cc1Cl)Nc1cccc(S(=O)(=O)N2CCCCCC2)c1 returned ERAP1 HTS inh 0.2, S100A4 MyoIIA 1.4, CFTR F508del cor 8.8*, rRNA inh HTS 0.1 and SIRT5 inh -0.3.
CCCNC(=O)N(C)C[C@H]1Oc2cc(-c3cncnc3)ccc2S(=O)(=O)N([C@H](C)CO)C[C@H]1C was read as ERAP1 HTS inh 0.1, S100A4 MyoIIA 17.7, CFTR F508del cor -2.5, rRNA inh HTS 1.3 and SIRT5 inh -10.2.
`O=C(O)c1ccc(NC2=C/C(=N/S(=O)(=O)c3ccccc3)c3ccccc3C2=O)cc1` gave ERAP1 HTS inh -1.4, S100A4 MyoIIA -3.6, rRNA inh HTS -51.3 and SIRT5 inh 40.9*.
Cc1sc(NC(=S)NC(=O)CCc2ccccc2)c(C(N)=O)c1C was read as ERAP1 HTS inh 0.8, S100A4 MyoIIA -0.1, CFTR F508del cor 12.2*, rRNA inh HTS -2.8 and SIRT5 inh -7.3.
`COc1ccc2c3c(n(C)c2c1)[C@@H](CO)N(C(=O)CN1CCOCC1)CC31CN(Cc2ccncc2)C1` gave ERAP1 HTS inh 5.3, S100A4 MyoIIA 3.2, CFTR F508del cor -2.0, rRNA inh HTS -1.0 and SIRT5 inh -0.9.
O=C(Nc1ccccc1F)N1CC(=O)N2[C@H](C1)[C@@H](c1ccc(C#CC3CCCC3)cc1)[C@@H]2CO was read as CFTR F508del cor 2.3, rRNA inh HTS -11.4 and SIRT5 inh 18.8*.
For O=C1CCCc2ccccc2N1Cc1ccc(F)cc1 the results were S100A4 MyoIIA -15.9, CFTR F508del cor -2.9, rRNA inh HTS -17.1 and SIRT5 inh 1.0.
`C[C@@H]1CN([C@H](C)CO)C(=O)Cc2cc(NC(=O)Nc3cccc4ccccc34)ccc2O[C@@H]1CN(C)Cc1ccc(Cl)c(Cl)c1` gave ERAP1 HTS inh -0.3, S100A4 MyoIIA -2.2, CFTR F508del cor 4.7, rRNA inh HTS 2.0 and SIRT5 inh 1.5.
`O=C(Cc1ccc(Cl)cc1Cl)Nc1ccncc1` gave ERAP1 HTS inh 2.0, S100A4 MyoIIA 4.3, CFTR F508del cor -0.1, rRNA inh HTS -24.7* and SIRT5 inh -1.7.
`Cc1cc(C)nc(N/N=C/C(Cl)=C/c2ccccc2)n1` gave ERAP1 HTS inh -0.9, S100A4 MyoIIA 10.6, CFTR F508del cor -1.2, rRNA inh HTS -26.0* and SIRT5 inh 7.7.
Screening O=C([C@H]1N[C@H]2c3ccc(C4=CCCCC4)c(=O)n3C[C@H]2[C@@H]1CO)N1CCc2ccccc2C1 returned CFTR F508del cor 0.9 and rRNA inh HTS -4.7.
Screening COc1ccc(Nc2nc3cc(-c4sccc4C)sc3c(=O)n2C)cc1OC returned ERAP1 HTS inh 1.6, S100A4 MyoIIA 0.2, CFTR F508del cor 9.6*, rRNA inh HTS 1.3 and SIRT5 inh -2.5.
